Assay results published in ChEMBL document CHEMBL2169882, “Exploration of novel 3-substituted azetidine derivatives as triple reuptake inhibitors” (J Med Chem, 2012).
Calls of active or inactive are those of the source. The rule behind the calls is not given here.

Key:
[1] = biological target: T1, Sodium-dependent serotonin transporter (Homo sapiens, UniProt P31645); details: HEK293, at 0.1 µM
Target sequence in this assay (P31645 whole entry, looked up): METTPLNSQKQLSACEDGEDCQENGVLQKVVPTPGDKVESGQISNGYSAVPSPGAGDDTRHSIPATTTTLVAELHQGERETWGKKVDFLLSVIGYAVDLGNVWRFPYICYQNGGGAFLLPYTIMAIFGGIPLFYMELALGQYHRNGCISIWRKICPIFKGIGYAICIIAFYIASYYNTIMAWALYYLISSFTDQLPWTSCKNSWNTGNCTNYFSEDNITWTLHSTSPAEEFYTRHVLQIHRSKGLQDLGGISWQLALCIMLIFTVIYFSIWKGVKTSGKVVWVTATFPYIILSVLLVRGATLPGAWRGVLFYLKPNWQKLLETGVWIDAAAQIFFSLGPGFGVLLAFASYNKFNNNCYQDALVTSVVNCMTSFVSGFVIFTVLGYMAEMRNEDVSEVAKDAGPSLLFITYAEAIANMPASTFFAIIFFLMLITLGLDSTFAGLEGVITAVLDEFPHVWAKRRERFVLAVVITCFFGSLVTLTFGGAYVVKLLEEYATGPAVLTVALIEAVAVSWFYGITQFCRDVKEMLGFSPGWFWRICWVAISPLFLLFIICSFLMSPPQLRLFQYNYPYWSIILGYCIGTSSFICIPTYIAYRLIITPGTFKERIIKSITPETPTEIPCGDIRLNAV

[2] = biological target: T2, Sodium-dependent dopamine transporter (Homo sapiens, UniProt Q01959); details: HEK293, at 0.1 µM
T2 sequence (Q01959 whole entry): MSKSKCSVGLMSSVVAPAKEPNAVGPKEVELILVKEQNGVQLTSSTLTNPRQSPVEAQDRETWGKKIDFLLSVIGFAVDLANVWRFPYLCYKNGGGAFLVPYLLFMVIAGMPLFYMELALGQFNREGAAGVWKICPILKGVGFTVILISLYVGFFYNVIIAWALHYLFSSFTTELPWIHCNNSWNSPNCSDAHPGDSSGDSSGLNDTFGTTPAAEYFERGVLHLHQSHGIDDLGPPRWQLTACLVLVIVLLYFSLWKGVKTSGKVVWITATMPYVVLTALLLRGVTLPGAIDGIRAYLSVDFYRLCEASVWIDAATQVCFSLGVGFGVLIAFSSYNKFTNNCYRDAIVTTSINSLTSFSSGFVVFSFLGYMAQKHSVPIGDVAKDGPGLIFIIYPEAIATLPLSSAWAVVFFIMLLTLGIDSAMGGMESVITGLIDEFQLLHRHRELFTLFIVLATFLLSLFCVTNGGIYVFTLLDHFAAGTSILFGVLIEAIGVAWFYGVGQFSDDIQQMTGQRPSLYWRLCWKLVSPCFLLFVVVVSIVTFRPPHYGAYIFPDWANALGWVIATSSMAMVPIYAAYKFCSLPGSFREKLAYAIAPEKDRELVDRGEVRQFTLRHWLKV

[3] = biological target: T3, Sodium-dependent noradrenaline transporter (Homo sapiens, UniProt P23975); details: HEK293, at 0.1 µM
T3 sequence (P23975 whole entry): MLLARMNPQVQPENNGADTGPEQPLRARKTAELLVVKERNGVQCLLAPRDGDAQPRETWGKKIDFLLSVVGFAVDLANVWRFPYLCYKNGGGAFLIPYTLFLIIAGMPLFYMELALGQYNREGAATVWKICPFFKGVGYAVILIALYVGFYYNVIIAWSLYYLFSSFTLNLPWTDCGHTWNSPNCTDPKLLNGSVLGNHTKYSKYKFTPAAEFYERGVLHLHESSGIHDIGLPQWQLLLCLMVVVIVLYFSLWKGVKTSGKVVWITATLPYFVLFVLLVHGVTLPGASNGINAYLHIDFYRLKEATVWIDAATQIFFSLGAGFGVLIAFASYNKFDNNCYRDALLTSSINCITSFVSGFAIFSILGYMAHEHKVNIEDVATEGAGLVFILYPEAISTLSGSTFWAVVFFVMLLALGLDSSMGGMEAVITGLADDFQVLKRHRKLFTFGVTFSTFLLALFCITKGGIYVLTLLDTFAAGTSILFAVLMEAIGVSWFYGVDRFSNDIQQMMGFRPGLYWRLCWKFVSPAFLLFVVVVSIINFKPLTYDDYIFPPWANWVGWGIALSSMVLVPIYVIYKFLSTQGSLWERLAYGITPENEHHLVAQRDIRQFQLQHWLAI

[4] = system: Mus musculus; assay: Antidepressant activity in ICR mouse assessed as reduction in immobility time at 10 mg/kg, iv after 0.5 hrs by forced swimming test; assay type: functional, organism-based; parameters: dose 10 mg/kg
Outline: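 ICR mice; forced swimming test following Porsolt's method. Intravenous dosing 0.5 h before the test at 2.5, 5.0 and 10.0 mg/kg. Read-out was immobility time, compared with vehicle-treated mice.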

[5] = biological target: T1, Sodium-dependent serotonin transporter; assay type: cell-based, HEK293
Target sequence in this assay (P31645 whole entry): as the sequence (P31645 whole entry, looked up) above

[6] = biological target: T2, Sodium-dependent dopamine transporter; assay type: cell-based, HEK293
[7] = biological target: T3, Sodium-dependent noradrenaline transporter; assay type: cell-based, HEK293

SMILES | inhibition [1] [%] | inhibition [2] [%] | inhibition [3] [%] | Activity [4] | IC50 [5] [nM] | IC50 [6] [nM] | IC50 [7] [nM]
CCOC(c1ccccc1)C1CNC1 (stereo not drawn) | 4 | 3 | 4.5 | – | – | – | –
CNCCC(Oc1ccccc1OC)c1ccccc1 (stereo not drawn) | 9.9 | 9.8 | – | – | – | – | –
Fc1cc(C(Oc2ccccc2F)C2CNC2)ccc1Cl (stereo not drawn) | 41 | 29 | 81 | – | – | – | –
Clc1ccc(C(OCc2ccccc2)C2CNC2)cc1Cl (stereo not drawn) | 12 | 12 | 30 | – | – | – | –
COC(c1ccccc1)C1CNC1 (stereo not drawn) | 3.3 | 2.2 | 1.5 | – | – | – | –
Clc1ccc(C(OCc2ccccc2)C2CNC2)cc1 (stereo not drawn) | 12 | 5.7 | 16 | – | – | – | –
OC(c1ccccc1)C1CNC1 (stereo not drawn) | 1.7 | 3.9 | 0.2 | – | – | – | –
COC(c1ccc(Cl)c(Cl)c1)C1CNC1 (stereo not drawn) | 16 | 22 | 47 | – | – | – | –
COc1ccc(C(CN(C)C)C2(O)CCCCC2)cc1 (stereo not drawn) | – | – | – | Active | – | – | –
Clc1ccc(C(Oc2ccccc2)C2CNC2)cc1Cl (stereo not drawn) | 16 | 58 | 89 | – | – | – | –
Fc1cc(C(Oc2ccccc2)C2CNC2)ccc1Cl (stereo not drawn) | 49 | 30 | 76 | – | 142 | 148 | 21
